Data on 2 molecules can be found in publication PMC7561591 (European Journal of Medicinal Chemistry, 2020).

For data set [1] the following is noted: reference compounds of the solubility assay; cited from earlier work.
The nature of data set [2]: Metabolic stability in human liver microsomes. In kind it is in vitro ADME. Put shortly: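 Test compound (10 μM) preincubated 5 min at 37 °C with HLM (1 mg/mL) in 0.1 M phosphate buffer pH 7.4, then started with 2 mM NADPH under shaking at 37 °C. Samples at 0, 10, 20, 40 and 60 min quenched in cold acetonitrile with labetalol internal standard and centrifuged. Unchanged substrate and metabolites tracked; t1/2 and CLint from kinetic analysis.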

As for `C[C@H]1O[C@@H](O[C@H]2[C@@H](O)C[C@H](O[C@H]3[C@@H](O)C[C@H](O[C@H]4CC[C@@]5(C)[C@H](CC[C@@H]6[C@@H]5C[C@@H](O)[C@]5(C)[C@@H](C7=CC(=O)OC7)CC[C@]65O)C4)O[C@@H]3C)O[C@@H]2C)C[C@H](O)[C@@H]1O` [Digossin], in data set [1], the “equilibrium solubility of reference compounds” value is 84.0 µM.
The term half-life denotes how long it takes for the measured level to halve. Low readings indicate fast loss, high ones slow loss. Take `Cc1cc(-c2ccccc2)nc2nc(C(=O)Nc3ccccc3C(N)=O)nn12` [Compound 23]: in data set [2] (HLM, kinetic analysis in WebMetabase), the intrinsic clearance is listed as 4.18 μL/min∗ mgprot. Moreover, the half-life at 10 μM in data set [2] (human, liver microsomes, pH 7.4) amounted to 2.77 h.
